{"source": "ChEMBL document CHEMBL1132764", "about": "“Solution-phase combinatorial synthesis and evaluation of piperazine-2,5-dione derivatives” (2000)", "data": [{"test_system": "Artemia salina", "experiment": "(§1) Compound was tested for brine shrimp (Artemia salina) toxicity measured as the lowest value at which severe inhibition of nauplii movement was observed", "format": "functional", "conditions": "not given", "method_in_brief": "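Artemia salina eggs held 24 h in artificial seawater; about 20 nauplii per well in 980 µL brine. Compound added as 1-100 µg in 20 µL DMSO, top concentration 100 µg/mL, each concentration in quadruplicate. Incubated 24 h at 26 °C. Larvae scored against DMSO controls (control deaths <10%). Assay conditions validated with caffeine.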", "units": {"lowest concentration causing severe inhibition of nauplii movement": "µg/mL"}, "values": [{"smiles": "O=c1[nH]/c(=C\\c2ccccc2[N+](=O)[O-])c(=O)[nH]/c1=C\\c1ccccc1[N+](=O)[O-]", "lowest concentration causing severe inhibition of nauplii movement": ">100"}, {"smiles": "C/C=c1\\[nH]c(=O)/c(=C/CC)[nH]c1=O", "lowest concentration causing severe inhibition of nauplii movement": ">100"}, {"smiles": "O=c1[nH]/c(=C\\c2ccc([N+](=O)[O-])cc2)c(=O)[nH]/c1=C\\c1ccc([N+](=O)[O-])cc1", "lowest concentration causing severe inhibition of nauplii movement": ">100"}, {"smiles": "COc1ccc(/C=c2\\[nH]c(=O)/c(=C/c3cc(OC)c(OC)c(OC)c3)[nH]c2=O)cc1OC", "lowest concentration causing severe inhibition of nauplii movement": 100}, {"smiles": "COc1ccc(/C=c2\\[nH]c(=O)/c(=C/c3cccs3)[nH]c2=O)cc1OC", "lowest concentration causing severe inhibition of nauplii movement": ">100"}, {"smiles": "COc1cc(OC)c(/C=c2\\[nH]c(=O)/c(=C/c3c[nH]c4ccccc34)[nH]c2=O)c(OC)c1", "lowest concentration causing severe inhibition of nauplii movement": ">100"}, {"smiles": "COc1ccc(/C=c2\\[nH]c(=O)/c(=C/c3ccccc3[N+](=O)[O-])[nH]c2=O)cc1", "lowest concentration causing severe inhibition of nauplii movement": ">100"}, {"smiles": "CC/C=c1\\[nH]c(=O)/c(=C/C(C)C)[nH]c1=O", "lowest concentration causing severe inhibition of nauplii movement": ">100"}, {"smiles": "C/C=c1\\[nH]c(=O)/c(=C/CCCCC)[nH]c1=O", "lowest concentration causing severe inhibition of nauplii movement": ">100"}, {"smiles": "C/C=C/C=c1\\[nH]c(=O)/c(=C/CCCCC)[nH]c1=O", "lowest concentration causing severe inhibition of nauplii movement": 100}, {"smiles": "O=c1[nH]/c(=C\\c2ccccc2[N+](=O)[O-])c(=O)[nH]/c1=C\\c1ccc([N+](=O)[O-])cc1", "lowest concentration causing severe inhibition of nauplii movement": ">100"}, {"smiles": "O=c1[nH]/c(=C\\c2cccs2)c(=O)[nH]/c1=C\\c1cccs1", "lowest concentration causing severe inhibition of nauplii movement": ">100"}, {"smiles": "COc1ccc(/C=c2\\[nH]c(=O)/c(=C/c3ccccc3)[nH]c2=O)cc1", "lowest concentration causing severe inhibition of nauplii movement": ">100"}, {"smiles": "CCCCC/C=c1\\[nH]c(=O)/c(=C/CCCCC)[nH]c1=O", "lowest concentration causing severe inhibition of nauplii movement": 100}, {"smiles": "CC(C)/C=c1\\[nH]c(=O)/c(=C/C(C)C)[nH]c1=O", "lowest concentration causing severe inhibition of nauplii movement": ">100"}, {"smiles": "COc1cc(OC)c(/C=c2\\[nH]c(=O)/c(=C/c3c(OC)cc(OC)cc3OC)[nH]c2=O)c(OC)c1", "lowest concentration causing severe inhibition of nauplii movement": 100}, {"smiles": "COc1ccc(/C=c2\\[nH]c(=O)/c(=C/c3ccc(Cl)cc3)[nH]c2=O)cc1", "lowest concentration causing severe inhibition of nauplii movement": ">100"}, {"smiles": "COc1cc(OC)c(/C=c2\\[nH]c(=O)/c(=C/c3ccccn3)[nH]c2=O)c(OC)c1", "lowest concentration causing severe inhibition of nauplii movement": ">100"}, {"smiles": "O=c1[nH]/c(=C\\c2ccc(O)cc2)c(=O)[nH]/c1=C\\c1ccccc1", "lowest concentration causing severe inhibition of nauplii movement": ">100"}, {"smiles": "C/C=C/C=c1\\[nH]c(=O)/c(=C/CC)[nH]c1=O", "lowest concentration causing severe inhibition of nauplii movement": ">100"}, {"smiles": "COc1cc(/C=c2\\[nH]c(=O)/c(=C/c3cc(OC)c(OC)c(OC)c3)[nH]c2=O)cc(OC)c1", "lowest concentration causing severe inhibition of nauplii movement": 100}, {"smiles": "COc1cc(/C=c2\\[nH]c(=O)/c(=C/c3cc(OC)cc(OC)c3)[nH]c2=O)cc(OC)c1", "lowest concentration causing severe inhibition of nauplii movement": ">100"}, {"smiles": "COc1cc(/C=c2\\[nH]c(=O)/c(=C/c3cccs3)[nH]c2=O)cc(OC)c1OC", "lowest concentration causing severe inhibition of nauplii movement": ">100"}, {"smiles": "C/C=c1\\[nH]c(=O)c(=CC=Cc2ccccc2)[nH]c1=O", "lowest concentration causing severe inhibition of nauplii movement": ">100"}, {"smiles": "COc1ccc(/C=c2\\[nH]c(=O)/c(=C/c3ccc(OC)cc3)[nH]c2=O)cc1", "lowest concentration causing severe inhibition of nauplii movement": ">100"}, {"smiles": "COc1cc(/C=c2\\[nH]c(=O)/c(=C/c3ccc(OC)c(OC)c3)[nH]c2=O)cc(OC)c1", "lowest concentration causing severe inhibition of nauplii movement": ">100"}, {"smiles": "O=c1[nH]/c(=C\\c2ccccn2)c(=O)[nH]/c1=C\\c1ccccn1", "lowest concentration causing severe inhibition of nauplii movement": 100}, {"smiles": "O=c1[nH]/c(=C\\c2ccc(Cl)cc2)c(=O)[nH]/c1=C\\c1ccccc1", "lowest concentration causing severe inhibition of nauplii movement": ">100"}, {"smiles": "CC/C=c1\\[nH]c(=O)/c(=C/CC)[nH]c1=O", "lowest concentration causing severe inhibition of nauplii movement": ">100"}, {"smiles": "CC/C=c1\\[nH]c(=O)/c(=C/CCCCC)[nH]c1=O", "lowest concentration causing severe inhibition of nauplii movement": 100}, {"smiles": "C/C=C/C=c1\\[nH]c(=O)/c(=C/C=C/C)[nH]c1=O", "lowest concentration causing severe inhibition of nauplii movement": ">100"}, {"smiles": "O=c1[nH]/c(=C\\c2ccccc2[N+](=O)[O-])c(=O)[nH]/c1=C\\c1ccccc1", "lowest concentration causing severe inhibition of nauplii movement": ">100"}, {"smiles": "C/C=c1\\[nH]c(=O)/c(=C/C)[nH]c1=O", "lowest concentration causing severe inhibition of nauplii movement": 100}, {"smiles": "COc1cc(/C=c2\\[nH]c(=O)/c(=C/c3cc(OC)c(OC)c(OC)c3)[nH]c2=O)cc(OC)c1OC", "lowest concentration causing severe inhibition of nauplii movement": ">100"}, {"smiles": "O=c1[nH]/c(=C\\c2c[nH]c3ccccc23)c(=O)[nH]/c1=C\\c1c[nH]c2ccccc12", "lowest concentration causing severe inhibition of nauplii movement": ">100"}, {"smiles": "COc1cc(OC)c(/C=c2\\[nH]c(=O)/c(=C/c3ccc(OC)c(OC)c3)[nH]c2=O)c(OC)c1", "lowest concentration causing severe inhibition of nauplii movement": ">100"}, {"smiles": "C/C=c1\\[nH]c(=O)/c(=C/C=C/C)[nH]c1=O", "lowest concentration causing severe inhibition of nauplii movement": ">100"}, {"smiles": "O=c1[nH]/c(=C\\c2ccc([N+](=O)[O-])cc2)c(=O)[nH]/c1=C\\c1ccccc1", "lowest concentration causing severe inhibition of nauplii movement": ">100"}, {"smiles": "COc1ccc(/C=c2\\[nH]c(=O)/c(=C/c3c[nH]c4ccccc34)[nH]c2=O)cc1OC", "lowest concentration causing severe inhibition of nauplii movement": ">100"}, {"smiles": "O=c1[nH]/c(=C\\c2ccc(Cl)cc2)c(=O)[nH]/c1=C\\c1ccc(Cl)cc1", "lowest concentration causing severe inhibition of nauplii movement": ">100"}, {"smiles": "O=c1[nH]/c(=C\\c2ccccc2)c(=O)[nH]/c1=C\\c1ccccc1", "lowest concentration causing severe inhibition of nauplii movement": ">100"}, {"smiles": "COc1cc(/C=c2\\[nH]c(=O)/c(=C/c3ccccn3)[nH]c2=O)cc(OC)c1OC", "lowest concentration causing severe inhibition of nauplii movement": 100}, {"smiles": "COc1ccc(/C=c2\\[nH]c(=O)/c(=C/c3ccc(OC)c(OC)c3)[nH]c2=O)cc1OC", "lowest concentration causing severe inhibition of nauplii movement": ">100"}, {"smiles": "CC/C=c1\\[nH]c(=O)c(=CC=Cc2ccccc2)[nH]c1=O", "lowest concentration causing severe inhibition of nauplii movement": ">100"}, {"smiles": "CCCCC/C=c1\\[nH]c(=O)/c(=C/C(C)C)[nH]c1=O", "lowest concentration causing severe inhibition of nauplii movement": ">100"}, {"smiles": "O=c1[nH]/c(=C\\c2ccccc2[N+](=O)[O-])c(=O)[nH]/c1=C\\c1ccc(Cl)cc1", "lowest concentration causing severe inhibition of nauplii movement": ">100"}, {"smiles": "O=c1[nH]/c(=C\\c2c[nH]c3ccccc23)c(=O)[nH]/c1=C\\c1ccccn1", "lowest concentration causing severe inhibition of nauplii movement": ">100"}, {"smiles": "COc1cc(/C=c2\\[nH]c(=O)/c(=C/c3c[nH]c4ccccc34)[nH]c2=O)cc(OC)c1OC", "lowest concentration causing severe inhibition of nauplii movement": 100}, {"smiles": "O=c1[nH]/c(=C\\c2ccc([N+](=O)[O-])cc2)c(=O)[nH]/c1=C\\c1ccc(Cl)cc1", "lowest concentration causing severe inhibition of nauplii movement": ">100"}, {"smiles": "COc1ccc(/C=c2\\[nH]c(=O)/c(=C/c3ccc([N+](=O)[O-])cc3)[nH]c2=O)cc1", "lowest concentration causing severe inhibition of nauplii movement": ">100"}, {"smiles": "COc1cc(/C=c2\\[nH]c(=O)/c(=C/c3c[nH]c4ccccc34)[nH]c2=O)cc(OC)c1", "lowest concentration causing severe inhibition of nauplii movement": ">100"}, {"smiles": "O=c1[nH]/c(=C\\c2cccs2)c(=O)[nH]/c1=C\\c1ccccn1", "lowest concentration causing severe inhibition of nauplii movement": 100}, {"smiles": "CC(C)/C=c1\\[nH]c(=O)c(=CC=Cc2ccccc2)[nH]c1=O", "lowest concentration causing severe inhibition of nauplii movement": ">100"}, {"smiles": "COc1cc(OC)c(/C=c2\\[nH]c(=O)/c(=C/c3cc(OC)c(OC)c(OC)c3)[nH]c2=O)c(OC)c1", "lowest concentration causing severe inhibition of nauplii movement": ">100"}, {"smiles": "COc1cc(/C=c2\\[nH]c(=O)/c(=C/c3c(OC)cc(OC)cc3OC)[nH]c2=O)cc(OC)c1", "lowest concentration causing severe inhibition of nauplii movement": 100}, {"smiles": "COc1cc(OC)c(/C=c2\\[nH]c(=O)/c(=C/c3cccs3)[nH]c2=O)c(OC)c1", "lowest concentration causing severe inhibition of nauplii movement": ">100"}, {"smiles": "C/C=C/C=c1\\[nH]c(=O)/c(=C/C(C)C)[nH]c1=O", "lowest concentration causing severe inhibition of nauplii movement": ">100"}, {"smiles": "O=c1[nH]/c(=C\\c2c[nH]c3ccccc23)c(=O)[nH]/c1=C\\c1cccs1", "lowest concentration causing severe inhibition of nauplii movement": ">100"}]}, {"test_system": "Artemia salina", "experiment": "as §1", "format": "functional", "conditions": "read-out: LD50 (the source's name)", "method_in_brief": "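Artemia salina eggs held 24 h in artificial seawater; about 20 nauplii per well in 980 µL brine. Compound added at 1-100 µg in 20 µL DMSO, top level 100 µg/mL (solubility limit), each concentration in quadruplicate. Incubated 24 h at 26 °C. Nauplii movement inhibition and survival scored against DMSO controls, with control deaths <10%.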", "units": {"LC50": "mg/L"}, "values": [{"smiles": "COc1ccc(/C=c2\\[nH]c(=O)/c(=C/c3ccccn3)[nH]c2=O)cc1OC", "LC50": 60}, {"smiles": "COc1cc(/C=c2\\[nH]c(=O)/c(=C/c3cccs3)[nH]c2=O)cc(OC)c1", "LC50": 18}, {"smiles": "COc1cc(/C=c2\\[nH]c(=O)/c(=C/c3ccccn3)[nH]c2=O)cc(OC)c1", "LC50": 36}]}]}
